Laboratory results: ChEMBL document CHEMBL4346668, “Novel multitarget inhibitors with antiangiogenic and immunomodulator properties” (Eur J Med Chem, 2019)
The source made the active and inactive calls. The rule behind the calls is not given here.

Tests used:
HeLa = assay: Antiproliferative activity against human HeLa cells incubated for 2 days by MTT assay; assay type: functional, cell-based; settings: 48 h
Outline: (§1)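 MTT assay. Cells seeded at 3 × 10³/well (HeLa, A549, HMEC-1, HEK-293) or 5 × 10³/well (HT-29, MCF-7) in their growth media with serial compound dilutions from 10 mM DMSO stocks. Incubated 2 days at 37 °C, 5% CO₂, then MTT added for 3 h and formazan dissolved in DMSO. A540 read and viability expressed versus untreated cells. IC₅₀ determined graphically; three independent experiments.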

A549 [1] = assay: Immunomodulatory activity in human A549 cells assessed as inhibition of PD-L1 level at 100 uM incubated for 24 hrs by confocal laser scanning microscopic method; assay type: functional, cell-based
Outline: (§2)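 A549 cells on cover glass treated 24 h at 100 µM, permeabilized with PEM-Triton X-100 0.5% and fixed in 3.7% formaldehyde. Direct immunostaining 2 h at 37°C in darkness with anti-PD-L1-AlexaFluor647 (excitation 650, emission 665 nm) and anti-c-Myc-FITC (excitation 488, emission 496–535 nm). Confocal microscopy, 63x oil objective.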

[2] = target: Programmed cell death 1 ligand 1 (Homo sapiens) (UniProt Q9NZQ7); assay: Binding affinity to PDL1 (unknown origin) assessed as change in melting temperature at 100 uM by fluorescence based real time RT-PCR analysis
HEK293 = assay: Antiproliferative activity against HEK293 cells incubated for 2 days by MTT assay; assay type: cell-based; settings: Homo sapiens, HEK293, 48 h; outline: as §1
HT-29 [3] = assay: Antiproliferative activity against human HT-29 cells at 200 uM incubated for 24 hrs in presence of Jurkat T cells by trypan blue staining based Neubauer chamber method relative to control; assay type: functional
Outline: (§3)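 Co-culture of 5 × 10⁴ tumor cells/well with 2 × 10⁵ PD-1-expressing Jurkat T cells in 1.5 mL, treated 24 h with compound at 200 µM. Supernatant discarded; tumor cells trypsinized, stained with trypan blue and living cells counted in a Neubauer chamber. Proliferation inhibition (%) attributable to Jurkat presence reported; representative of three experiments.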

A549 [4] = assay: Antiproliferative activity against human A549 cells at 200 uM incubated for 24 hrs in presence of Jurkat T cells by trypan blue staining based Neubauer chamber method relative to control; assay type: functional; outline: as §3
A549 [5] = assay: Antiproliferative activity against human A549 cells incubated for 2 days by MTT assay; assay type: functional, cell-based; settings: A549, 48 h; outline: as §1
HT-29 [6] = assay: Antiproliferative activity against human HT-29 cells incubated for 2 days by MTT assay; assay type: functional, cell-based; settings: HT-29, 48 h; outline: as §1
A549 [7] = assay: Immunomodulatory activity in human A549 cells assessed as reduction in c-Myc expression level at 100 uM incubated for 24 hrs by ELISA relative to control; assay type: functional; design: scale not given: the % may be the effect or the level left
Outline: (§4)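 A549 cells (3·10⁵/well) treated 24 h with compound; final concentration 100 µM for some compounds and 15 µM for others per table footnote. Lysates protein-normalized by Bradford, and PD-L1 and c-Myc quantified by commercial ELISA kits as % of DMSO-treated cells. Mean ± SD of three experiments.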

A549 [8] = assay: Immunomodulatory activity in human A549 cells assessed as reduction in PD-L1 expression level at 100 uM incubated for 24 hrs by ELISA relative to control; assay type: functional; design: scale not given: the % may be the effect or the level left; outline: as §4
A549 [9] = assay: Immunomodulatory activity in human A549 cells assessed as inhibition of c-Myc level at 100 uM incubated for 24 hrs by confocal laser scanning microscopic method; assay type: functional, cell-based; outline: as §2
MCF7 = assay: Antiproliferative activity against human MCF7 cells incubated for 2 days by MTT assay; assay type: functional, cell-based; settings: MCF7, 48 h; outline: as §1
HMEC-1 [10] = assay: Antiproliferative activity against HMEC1 cells incubated for 2 days by MTT assay; assay type: cell-based; settings: Homo sapiens, HMEC-1, 48 h; outline: as §1
A549 [11] = assay: Effect on VEGFR2 in human A549 cells assessed as membrane VEGFR2 level at 100 uM incubated for 24 hrs by flow cytometric analysis relative to control; assay type: functional
Outline: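 A549 cells exposed 24 h to compound at 100 µM. Membrane VEGFR-2 stained on fixed cells with Alexa Fluor 647 anti-VEGFR-2; Triton X-100 permeabilization before fixation used for total VEGFR-2. Flow cytometry, % of DMSO control; mean ± SD of three experiments.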

A549 [12] = assay: Induction of apoptosis in human A549 cells assessed as apoptotic cells at 100 uM incubated for 24 hrs by FITC-Annexin V staining based flow cytometric analysis (reference value: 20%); assay type: functional
A549 [13] = assay: Effect on VEGFR2 in human A549 cells assessed as membrane VEGFR2 level at 10 uM incubated for 24 hrs by flow cytometric analysis relative to control; assay type: functional
Outline: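 A549 cells incubated 24 h with compound at 10 µM. Membrane VEGFR-2 (fixed cells) and total VEGFR-2 (permeabilized or lysate) stained with Alexa Fluor 647 anti-CD309 and quantified by flow cytometry relative to DMSO control; mean ± SD of three experiments.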

HMEC-1 [14] = assay: Effect on VEGFR2 in HMEC1 cells assessed as total VEGFR2 level at 100 uM incubated for 24 hrs by flow cytometric analysis relative to control; assay type: functional, Homo sapiens
Outline: (§5)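 HMEC-1 cells exposed 24 h to compound at 100 µM. Membrane VEGFR-2 measured on fixed cells stained with Alexa Fluor 647 anti-CD309; total VEGFR-2 measured after Triton X-100 permeabilization before fixation. Read by flow cytometry as % of DMSO control.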

HMEC-1 [15] = assay: Effect on VEGFR2 in HMEC1 cells assessed as total VEGFR2 level at 10 uM incubated for 24 hrs by flow cytometric analysis relative to control; assay type: functional, Homo sapiens
Outline: (§6)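 HMEC-1 cells exposed 24 h to compound. Membrane VEGFR-2 measured on fixed cells stained with Alexa Fluor 647 anti-CD309; total VEGFR-2 measured on lysates or permeabilized cells. Read by flow cytometry as % of DMSO control; mean ± SD of three experiments.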

HMEC-1 [16] = assay: Effect on VEGFR2 in HMEC1 cells assessed as membrane VEGFR2 level at 100 uM incubated for 24 hrs by flow cytometric analysis relative to control; assay type: functional, Homo sapiens; outline: as §5
HMEC-1 [17] = assay: Effect on VEGFR2 in HMEC1 cells assessed as membrane VEGFR2 level at 10 uM incubated for 24 hrs by flow cytometric analysis relative to control; assay type: functional, Homo sapiens; outline: as §6
A549 [18] = assay: Effect on VEGFR2 in human A549 cells assessed as total VEGFR2 level at 10 uM incubated for 24 hrs by flow cytometric analysis relative to control; assay type: functional
A549 [19] = assay: Effect on VEGFR2 in human A549 cells assessed as total VEGFR2 level at 100 uM incubated for 24 hrs by flow cytometric analysis relative to control; assay type: functional
HMEC-1 [20] = assay: Antiangiogenic activity against HMEC1 cells assessed as inhibition of tube formation incubated for 20 hrs by matrigel based tube formation assay; assay type: functional, Homo sapiens
Outline: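 HMEC-1 cells in EGM-2MV medium seeded at 2 x 10⁴ cells/well on Matrigel (10 mg/mL, gelled 30 min at 37°C) and attached for 30 min. Compounds were added at different concentrations and tube formation was assessed after 20 h at 37°C. The minimum concentration at which inhibition began was reported. Data representative of three experiments.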

[21] = target: Vascular endothelial growth factor receptor 2 (Homo sapiens) (UniProt P35968); assay: Inhibition of VEGFR2 in HMEC1 cells assessed as phosphorylated Erk1/2 level at 10 uM incubated for 24 hrs by Western blot analysis relative to control; assay type: cell-based
Outline: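 HMEC-1 lysates from the phospho-VEGFR-2 experiment (24 h compound, serum starvation, 30 min VEGF-165 stimulation) used at 100 µg protein for SDS gel electrophoresis and PVDF transfer. Blocked in 5% milk/TBST, then probed overnight at 4 °C with anti-phospho-ERK1/2 (T202/[…]) and an HRP secondary. Chemiluminescent detection; β-actin as internal control; quantified versus DMSO control.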

HMEC-1 [22] = assay: Ratio of MAC for sorafenib to MAC of test compound for antiangiogenic activity against HMEC1 cells; assay type: functional, Homo sapiens
[23] = target: Vascular endothelial growth factor receptor 2 (Homo sapiens) (UniProt P35968)
A549 [24] = assay: Effect on VEGFR2 in human A549 cells assessed as reduction in membrane VEGFR2 level incubated for 24 hrs by confocal laser scanning microscopic method; assay type: functional, cell-based
Outline: (§7)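 A549 cells on cover glass treated 24 h with compound at 10 µM, then permeabilized (PEM-Triton X-100 0.5%) and fixed (3.7% formaldehyde). Direct staining 2 h at 37°C in darkness with Alexa Fluor 647 anti-VEGFR-2. Confocal imaging with a 63x oil objective, excitation 650 nm, emission 665 nm.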

[25] = target: Vascular endothelial growth factor receptor 2 (Homo sapiens) (UniProt P35968); assay: Inhibition of VEGFR2 in HMEC1 cells assessed as phosphorylated VEGFR2 level at 10 uM incubated for 24 hrs by sandwich ELISA; assay type: cell-based
Outline: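 HMEC-1 cells (5 × 10⁵/well) grown to 80% confluence, starved 24 h in 0.1% FBS medium, then treated 24 h with compound. Stimulated with VEGF-165 100 ng/ml for 30 min at 37°C. Lysates Bradford-normalized; phospho-VEGFR-2 (Tyr1175) measured by sandwich ELISA, % of DMSO control.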

HMEC-1 [26] = assay: Antiangiogenic activity against HMEC1 cells assessed as inhibition of neovascularization at 0.01 to 1 uM incubated for 20 hrs; assay type: functional, cell-based; settings: Homo sapiens
Outline: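 HMEC-1 cells seeded on Matrigel-coated wells (10 mg/mL Matrigel, gelled 30 min at 37°C) at 2 x 10⁴ cells/well in EGM-2MV medium and allowed to attach 30 min. Compound was then added at 1, 0.1 and 0.01 µM, and tube destruction was assessed after 20 h at 37°C by imaging.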

A549 [27] = assay: Effect on VEGFR2 in human A549 cells assessed as inhibition of VEGFR2 protein internalization to nucleus incubated for 24 hrs by confocal laser scanning microscopic method; assay type: functional, cell-based; outline: as §7

Chain of Vascular endothelial growth factor receptor 2 (Homo sapiens) (P35968 whole entry): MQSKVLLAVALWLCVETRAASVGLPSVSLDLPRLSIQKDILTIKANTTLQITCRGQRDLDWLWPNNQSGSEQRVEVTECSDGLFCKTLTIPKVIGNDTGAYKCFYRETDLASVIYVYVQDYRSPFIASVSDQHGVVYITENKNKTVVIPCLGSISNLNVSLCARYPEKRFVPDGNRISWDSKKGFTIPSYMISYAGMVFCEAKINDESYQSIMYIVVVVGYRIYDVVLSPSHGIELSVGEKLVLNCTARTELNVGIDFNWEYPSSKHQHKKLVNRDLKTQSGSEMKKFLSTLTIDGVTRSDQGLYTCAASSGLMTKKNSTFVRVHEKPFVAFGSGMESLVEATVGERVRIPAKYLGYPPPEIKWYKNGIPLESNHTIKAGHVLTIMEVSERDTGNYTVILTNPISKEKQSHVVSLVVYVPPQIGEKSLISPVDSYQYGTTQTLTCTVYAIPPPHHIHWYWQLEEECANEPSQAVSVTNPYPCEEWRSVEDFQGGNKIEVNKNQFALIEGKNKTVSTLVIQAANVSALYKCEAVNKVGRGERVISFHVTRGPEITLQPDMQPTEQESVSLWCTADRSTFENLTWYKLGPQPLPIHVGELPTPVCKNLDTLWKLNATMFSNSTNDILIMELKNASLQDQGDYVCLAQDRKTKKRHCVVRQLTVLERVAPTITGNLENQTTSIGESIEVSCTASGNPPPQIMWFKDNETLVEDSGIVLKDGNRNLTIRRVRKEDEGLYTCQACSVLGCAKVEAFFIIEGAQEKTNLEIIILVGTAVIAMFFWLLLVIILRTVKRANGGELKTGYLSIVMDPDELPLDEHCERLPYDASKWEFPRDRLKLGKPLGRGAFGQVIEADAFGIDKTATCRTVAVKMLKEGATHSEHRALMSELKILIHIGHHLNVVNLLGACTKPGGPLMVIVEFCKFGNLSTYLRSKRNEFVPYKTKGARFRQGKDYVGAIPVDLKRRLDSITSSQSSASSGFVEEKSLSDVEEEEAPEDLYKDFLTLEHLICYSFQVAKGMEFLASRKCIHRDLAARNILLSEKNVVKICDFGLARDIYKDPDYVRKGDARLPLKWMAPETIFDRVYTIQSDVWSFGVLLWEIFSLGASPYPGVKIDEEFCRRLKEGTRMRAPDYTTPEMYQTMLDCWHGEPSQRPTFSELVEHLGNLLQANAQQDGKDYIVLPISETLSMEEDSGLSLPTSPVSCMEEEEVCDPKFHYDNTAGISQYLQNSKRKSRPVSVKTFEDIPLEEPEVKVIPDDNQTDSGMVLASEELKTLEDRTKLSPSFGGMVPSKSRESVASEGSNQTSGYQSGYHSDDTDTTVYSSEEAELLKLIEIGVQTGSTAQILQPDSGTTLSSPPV
Chain of Programmed cell death 1 ligand 1 (Homo sapiens) (Q9NZQ7 whole entry): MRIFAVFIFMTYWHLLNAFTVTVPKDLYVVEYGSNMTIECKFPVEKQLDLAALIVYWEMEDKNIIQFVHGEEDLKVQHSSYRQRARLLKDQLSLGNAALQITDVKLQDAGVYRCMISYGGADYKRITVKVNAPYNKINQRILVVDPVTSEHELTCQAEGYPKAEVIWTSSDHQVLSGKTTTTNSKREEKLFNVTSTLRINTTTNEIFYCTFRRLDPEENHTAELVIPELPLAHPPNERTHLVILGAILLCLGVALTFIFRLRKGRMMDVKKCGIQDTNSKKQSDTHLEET

Row | IC50 (HeLa) [µM] | IC50 (A549 [5]) [µM] | IC50 (HT-29 [6]) [µM] | IC50 (MCF7) [µM] | Activity [21] | Structure (SMILES) | Activity (A549 [1]) | ΔTm [2] [°C] | IC50 (HEK293) [µM] | Activity (A549 [4]) [%] | Activity (A549 [7]) [%] | Activity (A549 [8]) [%] | Activity (A549 [9]) | IC50 (HMEC-1 [10]) [µM] | Activity (A549 [12]) [%] | Activity (A549 [13]) [%] | Activity (HMEC-1 [15]) [%] | Activity (HMEC-1 [17]) [%] | Activity (A549 [18]) [%] | MAC (HMEC-1 [20]) [µM] | Ratio (HMEC-1 [22]) | also measured
1 | > 100 | 6 | 19 | 20 |  | Cc1c(COc2ccc(CN3CCCCC3C(=O)O)cc2Br)cccc1-c1ccccc1 (centres undefined) | Active | 3.68 | 60 | 55 | 60 | 68 | Active |  |  |  |  |  |  |  |  | Activity (HT-29 [3]): 53%
2 | 11.3 | 7.7 | 3.5 | 4.3 | inactive | COc1ccc(/C=C/c2cccc(NC(=O)Nc3cccc(Cl)c3)c2)cc1 |  | 3.91 | 2.4 | 76 | 65 | 49 |  | 2 | 75 | 52 | 106 | 55 | 32 | 0.1 | 100 | ΔTm [23]: 8.35 °C; Activity (A549 [24]): Active; Activity [25]: inactive
3 | 0.7 | 1.5 | 0.52 | 0.4 | inactive | COc1ccc(/C=C/c2cccc(NC(=O)Nc3ccc(Cl)cc3)c2)cc1 | Active | 1.18 | 1 | 86 | 37 | 25 | Active | 1.8 | 48 | 56 | 109 | 56 | 10 | 0.1 | 100 | ΔTm [23]: 6.25 °C; Activity (HMEC-1 [26]): Active; Activity (A549 [24]): Active; Activity (A549 [27]): Active; Activity [25]: inactive

Row | Structure (SMILES) | IC50 (HeLa) [µM] | IC50 (A549 [5]) [µM] | IC50 (HT-29 [6]) [µM] | IC50 (MCF7) [µM] | Activity [21] | Activity (A549 [1]) | ΔTm [2] [°C] | IC50 (HEK293) [µM] | Activity (A549 [4]) [%] | Activity (A549 [7]) [%] | Activity (A549 [8]) [%] | Activity (A549 [9]) | IC50 (HMEC-1 [10]) [µM] | Activity (A549 [12]) [%] | Activity (A549 [13]) [%] | Activity (HMEC-1 [15]) [%] | Activity (HMEC-1 [17]) [%] | Activity (A549 [18]) [%] | MAC (HMEC-1 [20]) [µM] | Ratio (HMEC-1 [22]) | also measured
4 | CNC(=O)c1cc(Oc2ccc(NC(=O)Nc3ccc(Cl)c(C(F)(F)F)c3)cc2)ccn1 [SORAFENIB] | 6.1 | 27 | 17 | 14 |  |  |  | 5 |  |  |  |  | 34 | 48 | 92 | 64 | 46 | 85 | 10 |  | Activity (A549 [11]): 92%; Activity (HMEC-1 [14]): 64%; Activity (HMEC-1 [16]): 46%; Activity (A549 [19]): 85%
